Laboratory results: ChEMBL document CHEMBL3351385, “Synthesis and preliminary mechanistic evaluation of 5-(p-tolyl)-1-(quinolin-2-yl)pyrazole-3-carboxylic acid amides with potent antiproliferative activity on human cancer cell lines” (Eur J Med Chem, 2014)
Calls of active or inactive are those of the source. No cut-off for these calls is given here.

Tests used:
[1] = biological target: Ephrin type-B receptor 1 (Homo sapiens) (UniProt P54762); test: Inhibition of EPHB1 (unknown origin) assessed as remaining enzyme activity at 10 uM by radioactive [33P]-ATP filter binding assay
In short: (§1)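 A single 10 µM concentration was tested across a 140-kinase panel. Activity was measured by a radioactive 33P-ATP filter-binding assay run at the International Center for Kinase Profiling, University of Dundee.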

[2] = biological target: Ribosomal protein S6 kinase alpha-5 (Homo sapiens) (UniProt O75582); test: Inhibition of MSK1 (unknown origin) assessed as remaining enzyme activity at 10 uM by radioactive [33P]-ATP filter binding assay
[3] = biological target: SRSF protein kinase 1 (Homo sapiens) (UniProt Q96SB4); test: Inhibition of SRPK1 (unknown origin) assessed as remaining enzyme activity at 10 uM by radioactive [33P]-ATP filter binding assay
[4] = biological target: Serine/threonine-protein kinase PAK 2 (Homo sapiens) (UniProt Q13177); test: Inhibition of PAK2 (unknown origin) assessed as remaining enzyme activity at 10 uM by radioactive [33P]-ATP filter binding assay
[5] = biological target: Protein-tyrosine kinase 6 (Homo sapiens) (UniProt Q13882); test: Inhibition of BRK (unknown origin) assessed as remaining enzyme activity at 10 uM by radioactive [33P]-ATP filter binding assay; in short: as §1
[6] = biological target: Calcium/calmodulin-dependent protein kinase kinase 2 (Homo sapiens) (UniProt Q96RR4); test: Inhibition of CAMKKB (unknown origin) assessed as remaining enzyme activity at 10 uM by radioactive [33P]-ATP filter binding assay; in short: as §1
[7] = biological target: Serine/threonine-protein kinase 3 (Homo sapiens) (UniProt Q13188); test: Inhibition of MST2 (unknown origin) assessed as remaining enzyme activity at 10 uM by radioactive [33P]-ATP filter binding assay
[8] = biological target: Mitogen-activated protein kinase kinase kinase 11 (Homo sapiens) (UniProt Q16584); test: Inhibition of MLK3 (unknown origin) assessed as remaining enzyme activity at 10 uM by radioactive [33P]-ATP filter binding assay
[9] = biological target: Mitogen-activated protein kinase 8 (Homo sapiens) (UniProt P45983); test: Inhibition of JNK1 (unknown origin) assessed as remaining enzyme activity at 10 uM by radioactive [33P]-ATP filter binding assay
[10] = biological target: Insulin-like growth factor 1 receptor (Homo sapiens) (UniProt P08069); test: Inhibition of IGF1R (unknown origin) assessed as remaining enzyme activity at 10 uM by radioactive [33P]-ATP filter binding assay
[11] = biological target: Casein kinase II (Homo sapiens) (UniProt P67870+P68400+P19784); test: Inhibition of CK2 (unknown origin) assessed as remaining enzyme activity at 10 uM by radioactive [33P]-ATP filter binding assay; assay type: protein-complex assay; in short: as §1
[12] = biological target: MAP/microtubule affinity-regulating kinase 3 (Homo sapiens) (UniProt P27448); test: Inhibition of MARK3 (unknown origin) assessed as remaining enzyme activity at 10 uM by radioactive [33P]-ATP filter binding assay
[13] = biological target: Serine/threonine-protein kinase SIK3 (Homo sapiens) (UniProt Q9Y2K2); test: Inhibition of SIK3 (unknown origin) assessed as remaining enzyme activity at 10 uM by radioactive [33P]-ATP filter binding assay
[14] = biological target: Casein kinase I isoform gamma-2 (Homo sapiens) (UniProt P78368); test: Inhibition of CK1gamma2 (unknown origin) assessed as remaining enzyme activity at 10 uM by radioactive [33P]-ATP filter binding assay; in short: as §1
[15] = biological target: CDK2/Cyclin A2 (Homo sapiens) (UniProt P24941+P20248); test: Inhibition of CDK2/Cyclin A (unknown origin) assessed as remaining enzyme activity at 10 uM by radioactive [33P]-ATP filter binding assay; assay type: protein-complex assay; in short: as §1
[16] = biological target: Dual specificity tyrosine-phosphorylation-regulated kinase 3 (Homo sapiens) (UniProt O43781); test: Inhibition of DYRK3 (unknown origin) assessed as remaining enzyme activity at 10 uM by radioactive [33P]-ATP filter binding assay; in short: as §1
[17] = Cytotoxicity against human HCT116 cells after 72 hrs by SRB assay; assay type: functional, cell-based; details: HCT-116, 72 h
In short: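 Cells kept in DMEM with 10% FCS and penicillin/streptomycin at 37°C, 5% CO2. 2000–3000 cells/well were seeded, and medium was refreshed the next day. DMSO solutions were added over 2.5–40 µM with matched DMSO-only controls for 72 h. Cells were then TCA-fixed, stained with 0.4% SRB in 1% acetic acid, solubilized in 10 mM Tris pH 8 and read at 515 nm. Data were normalized to DMSO wells and expressed as mean ±SD.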

[18] = biological target: Serine/threonine-protein kinase PAK 4 (Homo sapiens) (UniProt O96013); test: Inhibition of PAK4 (unknown origin) assessed as remaining enzyme activity at 10 uM by radioactive [33P]-ATP filter binding assay
[19] = biological target: Tyrosine-protein kinase BTK (Homo sapiens) (UniProt Q06187); test: Inhibition of BTK (unknown origin) assessed as remaining enzyme activity at 10 uM by radioactive [33P]-ATP filter binding assay; in short: as §1
[20] = biological target: Serine/threonine-protein kinase OSR1 (Homo sapiens) (UniProt O95747); test: Inhibition of OSR1 (unknown origin) assessed as remaining enzyme activity at 10 uM by radioactive [33P]-ATP filter binding assay
[21] = biological target: Serine/threonine-protein kinase ULK2 (Homo sapiens) (UniProt Q8IYT8); test: Inhibition of ULK2 (unknown origin) assessed as remaining enzyme activity at 10 uM by radioactive [33P]-ATP filter binding assay
[22] = test system: Huh-7; test: Induction of autophagy in human HuH7 cells assessed as increase in LC3-2 formation at cytotoxic IC50 level after 72 hrs by Western blotting method; assay type: functional, cell-based
[23] = biological target: Fibroblast growth factor receptor 1 (Homo sapiens) (UniProt P11362); test: Inhibition of FGFR1 (unknown origin) assessed as remaining enzyme activity at 10 uM by radioactive [33P]-ATP filter binding assay; in short: as §1
[24] = biological target: Casein kinase I isoform delta (Homo sapiens) (UniProt P48730); test: Inhibition of CK1delta (unknown origin) assessed as remaining enzyme activity at 10 uM by radioactive [33P]-ATP filter binding assay; in short: as §1
[25] = biological target: Ephrin type-A receptor 2 (Homo sapiens) (UniProt P29317); test: Inhibition of EPHA2 (unknown origin) assessed as remaining enzyme activity at 10 uM by radioactive [33P]-ATP filter binding assay; in short: as §1
[26] = biological target: MAP/microtubule affinity-regulating kinase 4 (Homo sapiens) (UniProt Q96L34); test: Inhibition of MARK4 (unknown origin) assessed as remaining enzyme activity at 10 uM by radioactive [33P]-ATP filter binding assay
[27] = biological target: TGF-beta receptor type-1 (Homo sapiens) (UniProt P36897); test: Inhibition of TGFBR1 (unknown origin) assessed as remaining enzyme activity at 10 uM by radioactive [33P]-ATP filter binding assay
[28] = biological target: Serine/threonine-protein kinase BRSK1 (Homo sapiens) (UniProt Q8TDC3); test: Inhibition of BRSK1 (unknown origin) assessed as remaining enzyme activity at 10 uM by radioactive [33P]-ATP filter binding assay; in short: as §1
Sequence of Serine/threonine-protein kinase BRSK1 (Homo sapiens) (Q8TDC3 whole entry): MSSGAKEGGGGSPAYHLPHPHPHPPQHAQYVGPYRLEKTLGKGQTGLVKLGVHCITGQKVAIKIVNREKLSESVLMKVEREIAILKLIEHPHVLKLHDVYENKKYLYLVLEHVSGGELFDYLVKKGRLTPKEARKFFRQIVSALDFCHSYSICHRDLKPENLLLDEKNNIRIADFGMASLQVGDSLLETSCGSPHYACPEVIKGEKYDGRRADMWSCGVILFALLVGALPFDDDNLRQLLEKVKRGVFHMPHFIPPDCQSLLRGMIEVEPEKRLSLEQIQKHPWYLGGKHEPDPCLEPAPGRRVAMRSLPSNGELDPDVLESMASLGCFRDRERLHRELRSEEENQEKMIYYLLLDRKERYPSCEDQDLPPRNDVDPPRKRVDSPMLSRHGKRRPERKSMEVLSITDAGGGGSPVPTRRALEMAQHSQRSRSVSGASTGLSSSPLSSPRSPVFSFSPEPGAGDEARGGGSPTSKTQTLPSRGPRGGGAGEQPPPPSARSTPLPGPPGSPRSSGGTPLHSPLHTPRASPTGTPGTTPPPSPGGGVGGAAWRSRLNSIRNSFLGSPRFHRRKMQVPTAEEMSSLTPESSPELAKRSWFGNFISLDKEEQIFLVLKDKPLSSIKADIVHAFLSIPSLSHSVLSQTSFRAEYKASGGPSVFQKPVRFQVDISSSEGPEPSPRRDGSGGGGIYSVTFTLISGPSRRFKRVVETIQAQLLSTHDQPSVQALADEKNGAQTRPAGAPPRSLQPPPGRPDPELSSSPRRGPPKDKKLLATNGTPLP

Sequence of Dual specificity tyrosine-phosphorylation-regulated kinase 3 (Homo sapiens) (O43781 whole entry): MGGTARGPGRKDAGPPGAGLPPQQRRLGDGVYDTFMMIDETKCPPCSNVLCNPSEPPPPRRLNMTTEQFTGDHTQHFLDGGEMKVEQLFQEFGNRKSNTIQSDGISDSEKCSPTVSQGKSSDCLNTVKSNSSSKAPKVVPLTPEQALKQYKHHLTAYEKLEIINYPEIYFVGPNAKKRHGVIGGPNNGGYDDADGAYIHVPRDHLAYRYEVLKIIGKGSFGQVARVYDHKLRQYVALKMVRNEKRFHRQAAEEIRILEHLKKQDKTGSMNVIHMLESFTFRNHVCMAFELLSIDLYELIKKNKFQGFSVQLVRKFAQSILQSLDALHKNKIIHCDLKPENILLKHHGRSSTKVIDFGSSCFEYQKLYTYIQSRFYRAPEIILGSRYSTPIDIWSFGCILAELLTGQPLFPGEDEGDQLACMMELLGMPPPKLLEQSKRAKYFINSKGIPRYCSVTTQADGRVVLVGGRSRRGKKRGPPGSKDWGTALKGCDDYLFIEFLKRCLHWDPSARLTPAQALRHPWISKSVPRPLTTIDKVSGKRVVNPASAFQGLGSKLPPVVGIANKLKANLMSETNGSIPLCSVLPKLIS
Sequence of Tyrosine-protein kinase BTK (Homo sapiens) (Q06187 whole entry): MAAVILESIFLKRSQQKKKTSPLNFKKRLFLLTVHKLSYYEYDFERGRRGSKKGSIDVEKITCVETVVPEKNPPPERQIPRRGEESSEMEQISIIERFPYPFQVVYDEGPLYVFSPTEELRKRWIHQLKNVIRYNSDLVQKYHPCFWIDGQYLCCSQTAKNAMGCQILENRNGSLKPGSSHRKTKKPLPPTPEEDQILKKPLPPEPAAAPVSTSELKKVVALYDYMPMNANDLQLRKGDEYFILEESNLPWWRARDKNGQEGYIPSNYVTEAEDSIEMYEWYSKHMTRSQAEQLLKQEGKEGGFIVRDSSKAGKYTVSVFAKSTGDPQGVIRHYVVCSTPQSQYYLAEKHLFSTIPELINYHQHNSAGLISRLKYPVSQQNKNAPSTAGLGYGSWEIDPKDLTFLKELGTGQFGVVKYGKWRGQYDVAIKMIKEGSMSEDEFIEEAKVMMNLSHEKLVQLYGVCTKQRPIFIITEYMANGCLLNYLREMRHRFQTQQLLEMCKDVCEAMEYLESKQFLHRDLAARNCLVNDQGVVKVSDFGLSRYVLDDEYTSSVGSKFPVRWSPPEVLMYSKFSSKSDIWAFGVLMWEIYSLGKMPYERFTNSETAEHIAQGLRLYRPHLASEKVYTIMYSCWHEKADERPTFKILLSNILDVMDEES
Sequence of MAP/microtubule affinity-regulating kinase 4 (Homo sapiens) (Q96L34 whole entry): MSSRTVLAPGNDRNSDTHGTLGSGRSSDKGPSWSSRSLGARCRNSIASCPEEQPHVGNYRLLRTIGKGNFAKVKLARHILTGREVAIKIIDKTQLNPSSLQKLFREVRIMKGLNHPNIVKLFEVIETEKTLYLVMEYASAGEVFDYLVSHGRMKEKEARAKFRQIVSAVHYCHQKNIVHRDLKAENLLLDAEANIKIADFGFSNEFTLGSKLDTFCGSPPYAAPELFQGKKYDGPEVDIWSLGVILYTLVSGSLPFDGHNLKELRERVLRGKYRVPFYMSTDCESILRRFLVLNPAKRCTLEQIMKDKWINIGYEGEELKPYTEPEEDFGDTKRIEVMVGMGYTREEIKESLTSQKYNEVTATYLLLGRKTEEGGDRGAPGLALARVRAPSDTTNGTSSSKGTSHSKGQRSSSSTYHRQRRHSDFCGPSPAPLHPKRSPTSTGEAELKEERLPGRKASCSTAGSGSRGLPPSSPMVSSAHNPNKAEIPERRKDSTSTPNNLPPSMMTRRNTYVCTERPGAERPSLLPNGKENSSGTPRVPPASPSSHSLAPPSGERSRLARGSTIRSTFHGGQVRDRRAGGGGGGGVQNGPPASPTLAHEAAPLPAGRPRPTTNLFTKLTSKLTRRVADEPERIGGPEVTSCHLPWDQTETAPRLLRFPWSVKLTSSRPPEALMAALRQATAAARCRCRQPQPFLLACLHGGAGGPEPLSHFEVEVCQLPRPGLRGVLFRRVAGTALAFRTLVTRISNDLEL
Sequence of Casein kinase I isoform gamma-2 (Homo sapiens) (P78368 whole entry, looked up, canonical isoform): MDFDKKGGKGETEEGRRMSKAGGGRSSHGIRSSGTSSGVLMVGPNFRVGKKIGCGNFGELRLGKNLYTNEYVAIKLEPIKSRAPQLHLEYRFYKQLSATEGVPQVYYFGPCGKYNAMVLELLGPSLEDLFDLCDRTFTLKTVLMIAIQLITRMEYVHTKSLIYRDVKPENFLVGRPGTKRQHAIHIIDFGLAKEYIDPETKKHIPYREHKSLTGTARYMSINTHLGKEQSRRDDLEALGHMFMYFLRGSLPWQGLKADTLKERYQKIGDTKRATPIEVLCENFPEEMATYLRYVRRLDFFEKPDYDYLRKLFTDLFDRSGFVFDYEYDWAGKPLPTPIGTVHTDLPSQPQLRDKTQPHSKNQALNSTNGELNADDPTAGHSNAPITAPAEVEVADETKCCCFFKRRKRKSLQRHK
Sequence of SRSF protein kinase 1 (Homo sapiens) (Q96SB4 whole entry): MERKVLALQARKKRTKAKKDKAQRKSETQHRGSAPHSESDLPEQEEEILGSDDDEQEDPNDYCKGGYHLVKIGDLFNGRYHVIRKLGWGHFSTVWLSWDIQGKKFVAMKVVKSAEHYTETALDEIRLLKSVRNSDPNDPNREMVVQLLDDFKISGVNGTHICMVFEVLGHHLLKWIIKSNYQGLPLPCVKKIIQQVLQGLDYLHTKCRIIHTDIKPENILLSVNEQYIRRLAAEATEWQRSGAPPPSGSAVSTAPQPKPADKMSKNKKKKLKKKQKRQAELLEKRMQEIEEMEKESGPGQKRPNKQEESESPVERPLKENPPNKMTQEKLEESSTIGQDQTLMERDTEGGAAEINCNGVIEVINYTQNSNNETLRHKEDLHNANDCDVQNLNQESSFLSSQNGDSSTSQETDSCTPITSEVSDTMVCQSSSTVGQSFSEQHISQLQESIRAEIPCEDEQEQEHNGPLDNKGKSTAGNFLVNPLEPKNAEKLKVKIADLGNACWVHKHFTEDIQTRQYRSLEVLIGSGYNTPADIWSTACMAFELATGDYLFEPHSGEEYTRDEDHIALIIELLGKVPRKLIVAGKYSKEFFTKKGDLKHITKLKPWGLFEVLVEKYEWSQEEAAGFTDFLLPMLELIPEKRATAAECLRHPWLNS
Sequence of Serine/threonine-protein kinase OSR1 (Homo sapiens) (O95747 2-527 limits assumed): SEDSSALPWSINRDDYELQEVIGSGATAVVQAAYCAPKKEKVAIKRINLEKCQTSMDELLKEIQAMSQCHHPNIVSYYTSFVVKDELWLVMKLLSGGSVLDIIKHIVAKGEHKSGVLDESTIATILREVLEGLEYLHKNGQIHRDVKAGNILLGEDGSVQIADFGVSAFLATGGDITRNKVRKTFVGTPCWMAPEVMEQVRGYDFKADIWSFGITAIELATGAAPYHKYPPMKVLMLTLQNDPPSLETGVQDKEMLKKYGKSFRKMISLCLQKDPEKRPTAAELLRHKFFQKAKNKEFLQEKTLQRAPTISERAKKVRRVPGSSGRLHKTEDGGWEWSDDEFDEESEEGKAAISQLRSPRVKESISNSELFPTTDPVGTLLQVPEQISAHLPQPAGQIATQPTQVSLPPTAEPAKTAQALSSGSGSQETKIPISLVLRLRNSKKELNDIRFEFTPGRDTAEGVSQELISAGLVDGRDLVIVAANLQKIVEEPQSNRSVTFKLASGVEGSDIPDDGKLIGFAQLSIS
Sequence of Calcium/calmodulin-dependent protein kinase kinase 2 (Homo sapiens) (Q96RR4 2-588 limits assumed): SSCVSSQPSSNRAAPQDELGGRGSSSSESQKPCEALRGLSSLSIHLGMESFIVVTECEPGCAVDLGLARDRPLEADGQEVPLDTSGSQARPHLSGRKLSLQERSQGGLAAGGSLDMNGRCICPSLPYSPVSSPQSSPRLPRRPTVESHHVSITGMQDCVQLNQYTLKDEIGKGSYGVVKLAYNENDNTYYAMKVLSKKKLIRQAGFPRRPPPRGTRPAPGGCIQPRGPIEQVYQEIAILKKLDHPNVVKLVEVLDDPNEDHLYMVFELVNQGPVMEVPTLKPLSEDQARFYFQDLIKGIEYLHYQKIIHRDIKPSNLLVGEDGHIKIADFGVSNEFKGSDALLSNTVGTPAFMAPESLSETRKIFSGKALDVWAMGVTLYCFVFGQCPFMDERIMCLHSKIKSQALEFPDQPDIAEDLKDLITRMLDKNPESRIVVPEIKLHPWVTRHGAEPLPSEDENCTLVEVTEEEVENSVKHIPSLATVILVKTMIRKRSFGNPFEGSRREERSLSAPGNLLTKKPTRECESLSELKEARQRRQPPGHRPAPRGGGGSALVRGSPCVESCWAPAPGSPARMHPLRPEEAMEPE

For `Cc1ccc(-c2cc(C(=O)Nc3ccnc(Cl)c3)nn2-c2ccc3ccccc3n2)cc1`, the Activity [1] was 128%, the Activity [2] was 89% and the Activity [3] was 104%. The Activity [4] was 109%, the Activity [5] was 109% and the Activity [6] was 85%. The Activity [7] was 104%, the Activity [8] was 76% and the Activity [9] was 103%. It also gave an Activity [10] of 98%, an Activity [11] of 85% and an Activity [12] of 103%. The Activity [13] was 81%, the Activity [14] was 99% and the Activity [15] was 102%. For the same molecule, the Activity [16] was 86%, the IC50 [17] was 1100 nM and the Activity [18] was 105%. The Activity [19] was 92%, the Activity [20] was 111% and the Activity [21] was 112%. For the same molecule, the Activity [22] was “inactive”, the Activity [23] was 127% and the Activity [24] was 96%. For the same molecule, the Activity [25] was 111%, the Activity [26] was 76% and the Activity [27] was 108%. The Activity [28] was 108%.
